Laboratory results published in ChEMBL document CHEMBL2203175, “Discovery and optimization of sulfonyl acrylonitriles as selective, covalent inhibitors of protein phosphatase methylesterase-1” (J Med Chem, 2011).
The source made the active and inactive calls. No cut-off for these calls is given here.

Tests used:
[1] = target: S-formylglutathione hydrolase (Homo sapiens) (UniProt P10768); experiment: Inhibition of ESD binding to FP-biotin in [12C][14N]-lysine, arginine and [13C6][15N2]-lysine, arginine labeled HEK293T cells at 20 uM after 1 hr by isotopic activity-based protein profiling-MudPIT assay; assay type: cell-based; conditions: HEK-293T
Method in brief: (§1)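 SILAC HEK 293T: light cells (12C14N-Lys/Arg) treated with compound, heavy cells (13C6 15N2-Lys/Arg) with DMSO, 1 h at 37 °C. Proteomes were mixed 1:1 (0.5 mg each) and labeled with FP-biotin (5 μM, 1 h, 25 °C), then streptavidin-enriched, digested on bead with trypsin, and run by MudPIT. Light/heavy ratios were normalized to a DMSO/DMSO control. Only SHs with ≥2 quantifiable peptides were kept; mean ± SEM across peptides.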

[2] = target: T1, Protein phosphatase methylesterase 1 (Homo sapiens) (UniProt Q9Y570); conditions: HEK-293T, 50 uM
T1 sequence (whole entry): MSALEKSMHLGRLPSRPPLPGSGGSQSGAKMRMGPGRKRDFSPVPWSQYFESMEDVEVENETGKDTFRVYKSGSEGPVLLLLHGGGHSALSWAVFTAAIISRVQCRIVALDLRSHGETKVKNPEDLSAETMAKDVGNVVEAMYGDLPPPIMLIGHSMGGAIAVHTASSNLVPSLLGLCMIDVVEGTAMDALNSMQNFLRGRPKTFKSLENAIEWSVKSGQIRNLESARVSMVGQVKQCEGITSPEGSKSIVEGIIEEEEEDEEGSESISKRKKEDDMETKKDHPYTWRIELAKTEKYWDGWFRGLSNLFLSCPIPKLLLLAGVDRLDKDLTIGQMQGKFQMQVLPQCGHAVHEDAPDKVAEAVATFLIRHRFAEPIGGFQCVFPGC

HEK-293T [3] = experiment: Effect on chloroacetamide-Rh labeled soluble proteome in HEK293T cells at 100 uM incubated for 1 hr before protein labeling measured after 1 hr relative to control; assay type: cell-based; conditions: Homo sapiens
Method in brief: (§2)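 HEK 293T cells (DMEM, 10% FBS, 37 °C, 5% CO2) given compound in medium for 1 h at 37 °C, washed, scraped, sonicated in PBS pH 7.5. Soluble fraction diluted to 1 mg/mL protein in PBS, labeled with CA-rhodamine or SE-rhodamine (5 μM, 1 h, 25 °C), run on reducing SDS-PAGE (10%), and band intensities read by in-gel fluorescence against DMSO-treated samples.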

[4] = target: Patatin-like phospholipase domain-containing protein 6 (Homo sapiens) (UniProt Q8IY17); experiment: Inhibition of PNPLA6 binding to FP-biotin in [12C][14N]-lysine, arginine and [13C6][15N2]-lysine, arginine labeled HEK293T cells at 20 uM after 1 hr by isotopic activity-based protein profiling-MudPIT assay; assay type: cell-based; conditions: HEK-293T; method in brief: as §1
[5] = target: Monoacylglycerol lipase ABHD6 (Homo sapiens) (UniProt Q9BV23); experiment: Inhibition of ABHD6 binding to FP-biotin in [12C][14N]-lysine, arginine and [13C6][15N2]-lysine, arginine labeled HEK293T cells at 20 uM after 1 hr by isotopic activity-based protein profiling-MudPIT assay; assay type: cell-based; conditions: HEK-293T; method in brief: as §1
[6] = target: Prolyl endopeptidase-like (Homo sapiens) (UniProt Q4J6C6); experiment: Inhibition of PREPL binding to FP-biotin in [12C][14N]-lysine, arginine and [13C6][15N2]-lysine, arginine labeled HEK293T cells at 20 uM after 1 hr by isotopic activity-based protein profiling-MudPIT assay; assay type: cell-based; conditions: HEK-293T; method in brief: as §1
[7] = target: Lysophospholipase-like protein 1 (Homo sapiens) (UniProt Q5VWZ2); experiment: Inhibition of LYPLAL1 binding to FP-biotin in [12C][14N]-lysine, arginine and [13C6][15N2]-lysine, arginine labeled HEK293T cells at 20 uM after 1 hr by isotopic activity-based protein profiling-MudPIT assay; assay type: cell-based; conditions: HEK-293T; method in brief: as §1
[8] = target: Retinoid-inducible serine carboxypeptidase (Homo sapiens) (UniProt Q9HB40); experiment: Inhibition of SCPEP1 binding to FP-biotin in [12C][14N]-lysine, arginine and [13C6][15N2]-lysine, arginine labeled HEK293T cells at 20 uM after 1 hr by isotopic activity-based protein profiling-MudPIT assay; assay type: cell-based; conditions: HEK-293T; method in brief: as §1
[9] = target: Diacylglycerol lipase-beta (Homo sapiens) (UniProt Q8NCG7); experiment: Inhibition of DAGLB binding to FP-biotin in [12C][14N]-lysine, arginine and [13C6][15N2]-lysine, arginine labeled HEK293T cells at 20 uM after 1 hr by isotopic activity-based protein profiling-MudPIT assay; assay type: cell-based; conditions: HEK-293T; method in brief: as §1
[10] = target: Acyl-coenzyme A thioesterase 2, mitochondrial (Homo sapiens) (UniProt P49753); experiment: Inhibition of ACOT2 binding to FP-biotin in [12C][14N]-lysine, arginine and [13C6][15N2]-lysine, arginine labeled HEK293T cells at 20 uM after 1 hr by isotopic activity-based protein profiling-MudPIT assay; assay type: cell-based; conditions: HEK-293T; method in brief: as §1
[11] = target: Lysosomal protective protein (Homo sapiens) (UniProt P10619); experiment: Inhibition of CTSA binding to FP-biotin in [12C][14N]-lysine, arginine and [13C6][15N2]-lysine, arginine labeled HEK293T cells at 20 uM after 1 hr by isotopic activity-based protein profiling-MudPIT assay; assay type: cell-based; conditions: HEK-293T; method in brief: as §1
[12] = target: Dipeptidyl peptidase 8 (Homo sapiens) (UniProt Q6V1X1); experiment: Inhibition of DPP8 binding to FP-biotin in [12C][14N]-lysine, arginine and [13C6][15N2]-lysine, arginine labeled HEK293T cells at 20 uM after 1 hr by isotopic activity-based protein profiling-MudPIT assay; assay type: cell-based; conditions: HEK-293T; method in brief: as §1
[13] = target: T1, Protein phosphatase methylesterase 1 (Homo sapiens); conditions: HEK-293T, 20 uM
HEK-293T [14] = experiment: Effect on sulfonate ester-Rh labeled soluble proteome in HEK293T cells at 100 uM incubated for 1 hr before proteome labeling measured after 1 hr relative to control; assay type: cell-based; conditions: Homo sapiens; method in brief: as §2
[15] = target: Cytosolic phospholipase A2 (Homo sapiens) (UniProt P47712); experiment: Inhibition of PLA2G4A binding to FP-biotin in [12C][14N]-lysine, arginine and [13C6][15N2]-lysine, arginine labeled HEK293T cells at 20 uM after 1 hr by isotopic activity-based protein profiling-MudPIT assay; assay type: cell-based; conditions: HEK-293T; method in brief: as §1
[16] = target: Acyl-coenzyme A thioesterase 1 (Homo sapiens) (UniProt Q86TX2); experiment: Inhibition of ACOT1 binding to FP-biotin in [12C][14N]-lysine, arginine and [13C6][15N2]-lysine, arginine labeled HEK293T cells at 20 uM after 1 hr by isotopic activity-based protein profiling-MudPIT assay; assay type: cell-based; conditions: HEK-293T; method in brief: as §1
[17] = target: Platelet-activating factor acetylhydrolase IB subunit alpha2 (Homo sapiens) (UniProt P68402); experiment: Inhibition of PAFAH1B2 binding to FP-biotin in [12C][14N]-lysine, arginine and [13C6][15N2]-lysine, arginine labeled HEK293T cells at 20 uM after 1 hr by isotopic activity-based protein profiling-MudPIT assay; assay type: cell-based; conditions: HEK-293T; method in brief: as §1
Sequence of Platelet-activating factor acetylhydrolase IB subunit alpha2 (Homo sapiens) (P68402 whole entry): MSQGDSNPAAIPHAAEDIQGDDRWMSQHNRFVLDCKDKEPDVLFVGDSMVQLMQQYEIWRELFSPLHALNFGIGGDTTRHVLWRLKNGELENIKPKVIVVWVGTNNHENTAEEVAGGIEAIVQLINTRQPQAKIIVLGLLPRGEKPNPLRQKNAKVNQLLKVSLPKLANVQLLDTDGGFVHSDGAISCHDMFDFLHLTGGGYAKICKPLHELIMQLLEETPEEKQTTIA

Sequence of Lysosomal protective protein (Homo sapiens) (P10619 29-326 limits assumed): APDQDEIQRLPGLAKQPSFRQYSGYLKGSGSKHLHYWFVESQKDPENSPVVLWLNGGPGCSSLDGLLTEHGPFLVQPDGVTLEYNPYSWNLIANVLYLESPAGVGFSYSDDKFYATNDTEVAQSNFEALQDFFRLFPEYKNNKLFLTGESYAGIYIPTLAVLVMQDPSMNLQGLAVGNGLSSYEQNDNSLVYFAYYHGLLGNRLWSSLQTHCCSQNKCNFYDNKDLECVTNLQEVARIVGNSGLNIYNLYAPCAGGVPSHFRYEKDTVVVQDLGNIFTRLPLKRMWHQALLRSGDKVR
Sequence of Lysosomal protective protein (Homo sapiens) (P10619 327-480 limits assumed): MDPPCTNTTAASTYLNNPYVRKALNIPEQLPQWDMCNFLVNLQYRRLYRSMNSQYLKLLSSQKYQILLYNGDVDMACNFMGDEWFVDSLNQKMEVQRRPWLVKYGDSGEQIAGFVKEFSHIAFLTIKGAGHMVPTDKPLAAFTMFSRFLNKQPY
Sequence of Retinoid-inducible serine carboxypeptidase (Homo sapiens) (Q9HB40 whole entry): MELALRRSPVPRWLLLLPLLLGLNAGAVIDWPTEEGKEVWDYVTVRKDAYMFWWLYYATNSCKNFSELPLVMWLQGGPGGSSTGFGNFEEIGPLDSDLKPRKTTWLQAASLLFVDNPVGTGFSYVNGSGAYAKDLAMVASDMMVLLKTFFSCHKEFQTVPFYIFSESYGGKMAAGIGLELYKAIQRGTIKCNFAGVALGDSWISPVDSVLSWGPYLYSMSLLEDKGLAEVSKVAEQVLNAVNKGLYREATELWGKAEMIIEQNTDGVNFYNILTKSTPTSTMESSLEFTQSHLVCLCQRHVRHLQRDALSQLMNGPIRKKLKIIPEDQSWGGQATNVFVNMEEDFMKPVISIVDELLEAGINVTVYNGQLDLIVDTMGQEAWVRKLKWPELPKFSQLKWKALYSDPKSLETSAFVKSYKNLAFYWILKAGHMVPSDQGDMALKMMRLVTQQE
Sequence of Acyl-coenzyme A thioesterase 2, mitochondrial (Homo sapiens) (P49753 whole entry): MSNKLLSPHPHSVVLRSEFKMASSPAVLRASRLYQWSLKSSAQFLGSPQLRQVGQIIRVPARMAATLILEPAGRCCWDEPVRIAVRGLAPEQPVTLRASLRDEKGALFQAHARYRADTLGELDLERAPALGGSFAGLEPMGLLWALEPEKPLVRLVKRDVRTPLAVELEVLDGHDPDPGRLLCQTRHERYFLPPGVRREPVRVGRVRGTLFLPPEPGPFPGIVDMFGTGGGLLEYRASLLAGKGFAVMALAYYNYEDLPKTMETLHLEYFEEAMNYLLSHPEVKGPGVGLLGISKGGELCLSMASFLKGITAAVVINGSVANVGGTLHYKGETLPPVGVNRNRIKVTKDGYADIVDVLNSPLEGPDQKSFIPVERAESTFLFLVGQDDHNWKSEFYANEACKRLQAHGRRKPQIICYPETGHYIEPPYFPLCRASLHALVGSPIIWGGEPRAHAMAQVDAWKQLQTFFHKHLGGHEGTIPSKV
Sequence of Diacylglycerol lipase-beta (Homo sapiens) (Q8NCG7 whole entry): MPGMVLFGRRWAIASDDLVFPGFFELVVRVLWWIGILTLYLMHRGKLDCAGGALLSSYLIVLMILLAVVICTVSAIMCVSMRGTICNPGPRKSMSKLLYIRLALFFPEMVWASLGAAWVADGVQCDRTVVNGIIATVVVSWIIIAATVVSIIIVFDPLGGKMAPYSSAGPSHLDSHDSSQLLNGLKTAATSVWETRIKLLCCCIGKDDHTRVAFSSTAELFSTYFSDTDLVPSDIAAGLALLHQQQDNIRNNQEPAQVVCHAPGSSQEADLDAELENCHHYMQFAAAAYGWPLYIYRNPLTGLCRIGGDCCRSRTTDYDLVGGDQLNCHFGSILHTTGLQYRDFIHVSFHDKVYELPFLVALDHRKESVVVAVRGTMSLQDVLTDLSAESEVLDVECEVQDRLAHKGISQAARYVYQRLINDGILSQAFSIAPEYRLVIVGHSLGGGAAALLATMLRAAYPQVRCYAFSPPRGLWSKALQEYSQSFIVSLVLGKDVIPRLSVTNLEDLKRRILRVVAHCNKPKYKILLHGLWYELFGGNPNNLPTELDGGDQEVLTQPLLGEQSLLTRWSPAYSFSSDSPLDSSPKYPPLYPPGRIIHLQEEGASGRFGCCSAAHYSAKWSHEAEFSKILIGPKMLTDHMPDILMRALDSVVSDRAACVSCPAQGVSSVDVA
Sequence of Lysophospholipase-like protein 1 (Homo sapiens) (Q5VWZ2 whole entry): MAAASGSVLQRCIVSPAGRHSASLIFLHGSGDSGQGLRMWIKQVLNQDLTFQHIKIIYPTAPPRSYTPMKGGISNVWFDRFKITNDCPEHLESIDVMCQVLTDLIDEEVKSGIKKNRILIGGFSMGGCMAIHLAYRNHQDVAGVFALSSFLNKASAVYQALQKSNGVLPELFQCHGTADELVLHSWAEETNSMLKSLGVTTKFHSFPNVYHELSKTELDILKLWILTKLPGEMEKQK
Sequence of Prolyl endopeptidase-like (Homo sapiens) (Q4J6C6 whole entry): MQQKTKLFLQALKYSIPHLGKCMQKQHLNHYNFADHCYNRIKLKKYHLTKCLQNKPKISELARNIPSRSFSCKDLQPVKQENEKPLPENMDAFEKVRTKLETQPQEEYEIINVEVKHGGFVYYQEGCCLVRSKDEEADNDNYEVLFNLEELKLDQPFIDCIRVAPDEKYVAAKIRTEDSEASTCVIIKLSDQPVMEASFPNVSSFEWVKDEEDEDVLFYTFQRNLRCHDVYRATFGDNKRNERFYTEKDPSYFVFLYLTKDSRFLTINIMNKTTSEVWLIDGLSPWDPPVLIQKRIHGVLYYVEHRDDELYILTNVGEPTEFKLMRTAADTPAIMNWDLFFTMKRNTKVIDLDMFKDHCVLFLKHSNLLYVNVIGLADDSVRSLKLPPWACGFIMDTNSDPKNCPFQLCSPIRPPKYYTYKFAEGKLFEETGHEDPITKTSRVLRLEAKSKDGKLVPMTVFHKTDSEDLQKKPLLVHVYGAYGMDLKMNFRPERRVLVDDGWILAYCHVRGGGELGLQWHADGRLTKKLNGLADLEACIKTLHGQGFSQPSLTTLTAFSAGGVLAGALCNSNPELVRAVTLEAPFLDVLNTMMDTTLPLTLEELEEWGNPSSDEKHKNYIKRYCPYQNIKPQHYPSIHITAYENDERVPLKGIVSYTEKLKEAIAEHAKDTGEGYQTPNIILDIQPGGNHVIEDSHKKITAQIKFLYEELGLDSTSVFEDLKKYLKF
Sequence of Monoacylglycerol lipase ABHD6 (Homo sapiens) (Q9BV23 whole entry): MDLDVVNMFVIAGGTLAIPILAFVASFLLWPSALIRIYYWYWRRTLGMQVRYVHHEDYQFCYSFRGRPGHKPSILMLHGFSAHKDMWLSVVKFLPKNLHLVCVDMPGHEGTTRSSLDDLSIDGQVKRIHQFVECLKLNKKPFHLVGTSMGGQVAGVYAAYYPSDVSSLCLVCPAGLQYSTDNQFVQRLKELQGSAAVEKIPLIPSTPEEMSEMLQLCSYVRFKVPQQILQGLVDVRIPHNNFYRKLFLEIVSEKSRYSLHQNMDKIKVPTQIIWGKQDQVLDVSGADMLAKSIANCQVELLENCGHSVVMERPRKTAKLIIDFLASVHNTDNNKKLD
Sequence of Cytosolic phospholipase A2 (Homo sapiens) (P47712 whole entry): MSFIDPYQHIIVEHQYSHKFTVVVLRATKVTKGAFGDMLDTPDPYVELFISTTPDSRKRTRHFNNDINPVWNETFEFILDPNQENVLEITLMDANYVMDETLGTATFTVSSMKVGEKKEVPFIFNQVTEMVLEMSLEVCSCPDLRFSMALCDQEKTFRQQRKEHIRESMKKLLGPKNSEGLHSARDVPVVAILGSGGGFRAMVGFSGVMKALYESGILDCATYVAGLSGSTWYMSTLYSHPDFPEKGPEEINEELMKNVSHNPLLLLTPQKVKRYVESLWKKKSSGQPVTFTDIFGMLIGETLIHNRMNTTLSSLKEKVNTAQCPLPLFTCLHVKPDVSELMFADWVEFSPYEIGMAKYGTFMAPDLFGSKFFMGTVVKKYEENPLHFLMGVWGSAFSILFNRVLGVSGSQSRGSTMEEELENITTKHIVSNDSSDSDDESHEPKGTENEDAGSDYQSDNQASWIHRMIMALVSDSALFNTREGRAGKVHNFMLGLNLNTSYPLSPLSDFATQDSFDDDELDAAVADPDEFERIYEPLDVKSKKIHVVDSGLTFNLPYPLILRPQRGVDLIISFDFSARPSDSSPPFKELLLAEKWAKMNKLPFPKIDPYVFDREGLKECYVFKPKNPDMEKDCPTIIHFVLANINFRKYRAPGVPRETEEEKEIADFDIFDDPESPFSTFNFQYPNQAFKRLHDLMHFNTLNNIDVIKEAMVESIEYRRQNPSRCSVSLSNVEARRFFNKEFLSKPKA
Sequence of S-formylglutathione hydrolase (Homo sapiens) (P10768 whole entry): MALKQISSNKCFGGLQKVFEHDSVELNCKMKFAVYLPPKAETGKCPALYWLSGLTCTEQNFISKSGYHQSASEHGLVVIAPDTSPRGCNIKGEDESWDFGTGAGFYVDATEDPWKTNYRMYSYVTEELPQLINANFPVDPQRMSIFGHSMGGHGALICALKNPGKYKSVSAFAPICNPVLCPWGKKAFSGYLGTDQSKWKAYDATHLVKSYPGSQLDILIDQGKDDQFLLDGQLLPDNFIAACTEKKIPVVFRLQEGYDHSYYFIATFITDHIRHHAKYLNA

With `N#C/C(=C\c1cccn1S(=O)(=O)c1cccc([N+](=O)[O-])c1)S(=O)(=O)c1ccc(F)cc1` the inhibition [1] was “inactive”, the inhibition [2] was “Active” and the Activity (HEK-293T [3]) was “inactive”. For the same compound, the inhibition [4] was “inactive”, the inhibition [5] was “inactive” and the inhibition [6] was “inactive”. For the same compound, the inhibition [7] was “inactive”, the inhibition [8] was “inactive” and the inhibition [9] was “inactive”. For the same compound, the inhibition [10] was “inactive”, the inhibition [11] was “inactive” and the inhibition [12] was “inactive”. For the same compound, the inhibition [13] was “Active”, the Activity (HEK-293T [14]) was “inactive” and the inhibition [15] was “inactive”. For the same compound, the inhibition [16] was “inactive” and the inhibition [17] was “inactive”.
